Measured values from ChEMBL document CHEMBL1122520, “Potential antitumor agents. 43. Synthesis and biological activity of dibasic 9-aminoacridine-4-carboxamides, a new class of antitumor agent” (J Med Chem, 1984).

System: not listed separately
Test: Logarithmic association constant determined by ethidium displacement from DNA co-polymers (adenine & thymine)
Settings: not given
Outline: (§1)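 Binding constants derived from ethidium displacement from synthetic DNA copolymers, assuming competitive binding.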

SMILES | Log K
CCCCCCNc1c2ccccc2nc2c(C(=O)NCCN(C)C)cccc12 | 7
CN(C)CCNC(=O)c1cccc2c(NCCO)c3ccccc3nc12 | 6.82
CCCCCNc1c2ccccc2nc2c(C(=O)NCCN(C)C)cccc12 | 6.91
CN(C)CCCCCNC(=O)c1cccc2c(N)c3ccccc3nc12 | 7.45
CCN(CC)CCNC(=O)c1cccc2c(N)c3ccccc3nc12 | 7.26

More lines, now with the values ahead:

Log K | SMILES
7.41 | CN(C)CCCCCCNC(=O)c1cccc2c(N)c3ccccc3nc12
7.08 | CN(C)CCNC(=O)c1ccc2nc3ccccc3c(N)c2c1
7.49 | CN(C)CCCCNC(=O)c1cccc2c(N)c3ccccc3nc12
6.58 | CN1CCN(C(=O)c2cccc3c(N)c4ccccc4nc23)CC1
7.43 | CN(C)CCCCCCCNC(=O)c1cccc2c(N)c3ccccc3nc12
7.83 | CN(C)CCNC(=O)c1cccc2c(NCCN(C)C)c3ccccc3nc12

Species: Mus musculus
Test: Percentage increase in lifespan of treated animals over that of animals injected with tumor (10e6 P388 leukemia cells), at the optimal dose of 30 mg/(kg day)
Assay type: functional
Settings: not given

SMILES | ILS [%]
CCCCCCNc1c2ccccc2nc2c(C(=O)NCCN(C)C)cccc12 | 88

System: not listed separately
Test: Lipophilicity (Rm) (RP-TLC)
Assay type: physicochemical
Settings: not given

SMILES | Rm
CCCCCCNc1c2ccccc2nc2c(C(=O)NCCN(C)C)cccc12 | -0.04
CN(C)CCNC(=O)c1cccc2c(NCCO)c3ccccc3nc12 | -1.19
CCCCCNc1c2ccccc2nc2c(C(=O)NCCN(C)C)cccc12 | -0.23
CN(C)CCCCCNC(=O)c1cccc2c(N)c3ccccc3nc12 | -0.73
CCN(CC)CCNC(=O)c1cccc2c(N)c3ccccc3nc12 | -0.67
CN(C)CCNC(=O)c1cccc2c(N)c3ccccc3nc12 | -1.11

The remaining lines, values ahead:

Rm | SMILES
-0.58 | CN(C)CCCCCCNC(=O)c1cccc2c(N)c3ccccc3nc12
-1 | CN(C)CCNC(=O)c1ccc2nc3ccccc3c(N)c2c1
-0.89 | CN(C)CCCCNC(=O)c1cccc2c(N)c3ccccc3nc12
-1.29 | CN1CCN(C(=O)c2cccc3c(N)c4ccccc4nc23)CC1
-0.44 | CN(C)CCCCCCCNC(=O)c1cccc2c(N)c3ccccc3nc12
-1.72 | CN(C)CCNC(=O)c1cccc2c(NCCN(C)C)c3ccccc3nc12

Species: Mus musculus
Test: Percentage increase in lifespan of treated animals over that of animals injected with tumor (10e6 P388 leukemia cells), at the optimal dose of 5.9 mg/(kg day)
Assay type: functional
Settings: not given

SMILES | ILS [%]
CCN(CC)CCNC(=O)c1cccc2c(N)c3ccccc3nc12 | 70

Species: Mus musculus
Test: Percentage increase in lifespan of treated animals over that of animals injected with tumor (10e6 P388 leukemia cells), at the optimal dose of 8.9 mg/(kg day); g=No activity (ILS < 20%)
Assay type: functional, organism-based
Settings: not given

SMILES | ILS
CN(C)CCNC(=O)c1cccc2c(NCCO)c3ccccc3nc12 | No activity (ILS <20%)
CN(C)CCNC(=O)c1cccc2c(NCCN(C)C)c3ccccc3nc12 | No activity (ILS <20%)

System: HCT-8
Test: Concentration required for 50% reduction of counted HCT-8 cells upon exposure for a period of 70h
Assay type: functional
Settings: Homo sapiens, HCT-8, 70 h; read-out: ID50 (the source's name)
Outline: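 HCT-8 human colon adenocarcinoma cells grown in Alpha MEM with glutamine for 2 days before drug addition. Drug exposure for 70 h per table footnote, with 4-day incubation stated in methods. Trypsinized cells counted electronically. ID50 = nM concentration reducing counted cells to 50% of controls.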

SMILES | IC50 [nM]
CCCCCCNc1c2ccccc2nc2c(C(=O)NCCN(C)C)cccc12 | 210
CN(C)CCNC(=O)c1cccc2c(NCCO)c3ccccc3nc12 | 540
CCCCCNc1c2ccccc2nc2c(C(=O)NCCN(C)C)cccc12 | 160
CN(C)CCCCCNC(=O)c1cccc2c(N)c3ccccc3nc12 | 1800
CCN(CC)CCNC(=O)c1cccc2c(N)c3ccccc3nc12 | 83
CN(C)CCNC(=O)c1cccc2c(N)c3ccccc3nc12 | 55

Second part, the molecule after the results:

IC50 [nM] | SMILES
1750 | CN(C)CCCCCCNC(=O)c1cccc2c(N)c3ccccc3nc12
> 5000 | CN(C)CCNC(=O)c1ccc2nc3ccccc3c(N)c2c1
1000 | CN(C)CCCCNC(=O)c1cccc2c(N)c3ccccc3nc12
> 1500 | CN1CCN(C(=O)c2cccc3c(N)c4ccccc4nc23)CC1
2000 | CN(C)CCCCCCCNC(=O)c1cccc2c(N)c3ccccc3nc12
1300 | CN(C)CCNC(=O)c1cccc2c(NCCN(C)C)c3ccccc3nc12

System: L1210
Test: Concentration required for 50% reduction of counted L1210 cells upon exposure for a period of 70h
Assay type: functional
Settings: Mus musculus, L1210, 70 h; read-out: ID50 (the source's name)
Outline: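 L1210 leukemia cells cultured with drug for 70 h, then counted. ID50 taken as the nanomolar concentration reducing cell count to 50% of untreated controls.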

SMILES | IC50 [nM]
CCCCCCNc1c2ccccc2nc2c(C(=O)NCCN(C)C)cccc12 | 65
CN(C)CCNC(=O)c1cccc2c(NCCO)c3ccccc3nc12 | 484
CCCCCNc1c2ccccc2nc2c(C(=O)NCCN(C)C)cccc12 | 43
CN(C)CCCCCNC(=O)c1cccc2c(N)c3ccccc3nc12 | 1370
CCN(CC)CCNC(=O)c1cccc2c(N)c3ccccc3nc12 | 5.5

Results, then the molecule that gave them:

IC50 [nM] | SMILES
1540 | CN(C)CCCCCCNC(=O)c1cccc2c(N)c3ccccc3nc12
> 2000 | CN(C)CCNC(=O)c1ccc2nc3ccccc3c(N)c2c1
430 | CN(C)CCCCNC(=O)c1cccc2c(N)c3ccccc3nc12
> 2000 | CN1CCN(C(=O)c2cccc3c(N)c4ccccc4nc23)CC1
1180 | CN(C)CCCCCCCNC(=O)c1cccc2c(N)c3ccccc3nc12
460 | CN(C)CCNC(=O)c1cccc2c(NCCN(C)C)c3ccccc3nc12

Species: Mus musculus
Test: Percentage increase in lifespan of treated animals over that of animals injected with tumor (10e6 P388 leukemia cells), at the optimal dose of 13.3 mg/(kg day)
Assay type: functional
Settings: not given

SMILES | ILS [%]
CCCCCNc1c2ccccc2nc2c(C(=O)NCCN(C)C)cccc12 | 64

System: not listed separately
Test: pKa value for the side-chain cationic center
Assay type: physicochemical
Settings: not given

SMILES | pKa
CN(C)CCNC(=O)c1ccc2nc3ccccc3c(N)c2c1 | 8.6
CCN(CC)CCNC(=O)c1cccc2c(N)c3ccccc3nc12 | 9.2

Species: Mus musculus
Test: Number of mice survived indefinitely out a group of 6
Assay type: functional
Settings: not given

SMILES | Survivors
CN(C)CCNC(=O)c1cccc2c(N)c3ccccc3nc12 | 1

System: not listed separately
Test: Logarithmic association constant determined by ethidium displacement from DNA co-polymers (G + C)
Settings: not given
Outline: as §1

SMILES | Log K
CCCCCCNc1c2ccccc2nc2c(C(=O)NCCN(C)C)cccc12 | 7.79
CN(C)CCNC(=O)c1cccc2c(NCCO)c3ccccc3nc12 | 7.61
CCCCCNc1c2ccccc2nc2c(C(=O)NCCN(C)C)cccc12 | 7.58
CN(C)CCCCCNC(=O)c1cccc2c(N)c3ccccc3nc12 | 7.45
CCN(CC)CCNC(=O)c1cccc2c(N)c3ccccc3nc12 | 7.59

Next, values leading:

Log K | SMILES
7.4 | CN(C)CCCCCCNC(=O)c1cccc2c(N)c3ccccc3nc12
7.55 | CN(C)CCNC(=O)c1ccc2nc3ccccc3c(N)c2c1
7.43 | CN(C)CCCCNC(=O)c1cccc2c(N)c3ccccc3nc12
6.45 | CN1CCN(C(=O)c2cccc3c(N)c4ccccc4nc23)CC1
7.3 | CN(C)CCCCCCCNC(=O)c1cccc2c(N)c3ccccc3nc12
8.2 | CN(C)CCNC(=O)c1cccc2c(NCCN(C)C)c3ccccc3nc12

Species: Mus musculus
Test: Percentage increase in lifespan of treated animals over that of animals injected with tumor (10e6 P388 leukemia cells), at the optimal dose of 250 mg/(kg day); g=No activity (ILS < 20%)
Settings: not given

SMILES | ILS
CN(C)CCNC(=O)c1ccc2nc3ccccc3c(N)c2c1 | No activity (ILS <20%)
